How the values were obtained:
[1] = Antiproliferative activity against human HAEC cells expressing VEGFR after 72 hrs by MTT assay; type: functional, cell-based
How it was run: (§1)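 MTT reduction by mitochondrial enzyme as viability read-out in primary endothelial HAEC and cancer HT29 cells. IC50 is the concentration giving 50% inhibition of proliferation, taken from dose-response curves of percent proliferation plotted against compound concentration.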

[2] = target: Vascular endothelial growth factor receptor 2 (Homo sapiens, UniProt P35968); test: Competitive inhibition of VEGFR2 by qPCR method
Chain of Vascular endothelial growth factor receptor 2 (P35968 whole entry): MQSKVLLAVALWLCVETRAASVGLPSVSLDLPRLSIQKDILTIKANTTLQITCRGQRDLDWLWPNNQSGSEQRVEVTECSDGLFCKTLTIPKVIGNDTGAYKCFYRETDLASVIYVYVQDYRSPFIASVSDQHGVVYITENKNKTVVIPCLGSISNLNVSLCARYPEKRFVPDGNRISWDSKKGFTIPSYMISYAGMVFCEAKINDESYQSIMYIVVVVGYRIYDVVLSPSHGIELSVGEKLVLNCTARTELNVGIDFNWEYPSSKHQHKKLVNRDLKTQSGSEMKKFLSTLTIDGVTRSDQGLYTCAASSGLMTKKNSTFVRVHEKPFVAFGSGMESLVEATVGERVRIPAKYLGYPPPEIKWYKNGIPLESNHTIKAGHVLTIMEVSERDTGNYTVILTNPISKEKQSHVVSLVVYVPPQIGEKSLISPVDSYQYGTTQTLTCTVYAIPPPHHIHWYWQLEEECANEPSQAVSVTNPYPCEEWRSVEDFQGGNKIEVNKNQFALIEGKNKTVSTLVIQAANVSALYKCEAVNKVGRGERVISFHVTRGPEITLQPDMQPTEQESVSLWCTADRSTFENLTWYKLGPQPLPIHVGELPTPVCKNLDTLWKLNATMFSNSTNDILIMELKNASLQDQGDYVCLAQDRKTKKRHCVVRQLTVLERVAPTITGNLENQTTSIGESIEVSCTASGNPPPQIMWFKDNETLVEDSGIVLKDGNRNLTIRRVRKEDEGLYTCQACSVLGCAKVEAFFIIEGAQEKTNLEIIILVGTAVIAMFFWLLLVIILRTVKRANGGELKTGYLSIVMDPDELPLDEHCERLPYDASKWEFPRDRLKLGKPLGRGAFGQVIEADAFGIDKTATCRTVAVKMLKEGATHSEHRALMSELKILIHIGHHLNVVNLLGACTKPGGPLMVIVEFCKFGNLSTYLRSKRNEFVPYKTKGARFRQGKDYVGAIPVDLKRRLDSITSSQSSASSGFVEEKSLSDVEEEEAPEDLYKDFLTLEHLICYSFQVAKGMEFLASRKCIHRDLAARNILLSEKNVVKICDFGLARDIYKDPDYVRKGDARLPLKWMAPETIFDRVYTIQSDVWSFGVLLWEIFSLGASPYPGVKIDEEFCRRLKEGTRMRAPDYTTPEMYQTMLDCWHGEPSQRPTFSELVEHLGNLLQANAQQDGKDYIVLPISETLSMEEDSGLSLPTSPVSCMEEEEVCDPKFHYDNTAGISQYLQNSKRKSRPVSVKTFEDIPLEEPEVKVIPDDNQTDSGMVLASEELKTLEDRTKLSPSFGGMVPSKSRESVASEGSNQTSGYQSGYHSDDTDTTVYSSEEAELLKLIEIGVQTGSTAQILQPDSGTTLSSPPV

HT-29 = test: Antiproliferative activity against human HT-29 cells expressing VEGFR after 72 hrs by MTT assay; type: functional, cell-based; details: HT-29, 72 h; how it was run: as §1
[3] = Protein binding in human serum by HPLC analysis; type: ADME, cell-free; details: read-out: PB (converted)
How it was run: (§2)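 [125I]-labelled compound incubated in fresh human serum at 4 °C and 37 °C at several time intervals. Bound fraction estimated after ethanol precipitation-extraction of proteins. Supernatant analysed by HPLC for intact radiolabelled compound.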

[4] = Lipophilicity, log D of the compound in octanol and water at pH 7.4 by shake flask method; type: physicochemical
Serum = test: Stability in human serum by HPLC analysis; type: ADME, cell-free; how it was run: as §2
[5] = Chemical stability of the compound in 1% tween-20 up to 24 hrs in dark; type: physicochemical
How it was run: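 Radiolabelled [125I] compound held in saline containing 1% Tween-20 at 37 °C in the dark for up to 24 h. Radiochemical stability checked over that period.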

Kd [2] [µM] | IC50 (HT-29) [µM] | fraction unbound [3] | logD [4] | Stability (Serum) | Stability [5] | Compound | IC50 [1] [µM]
0.016 | 1.81 |  |  |  |  | CCN(CC)CCNC(=O)c1c(C)[nH]c(/C=C2\C(=O)Nc3ccc(I)cc32)c1C | 1.12
 |  | 0.95 | 2.25 | Stable | Stable | CCN(CC)CCNC(=O)c1c(C)[nH]c(/C=C2\C(=O)Nc3ccc([125I])cc32)c1C | 
 | 0.33 |  |  |  |  | CCN(CC)CCNC(=O)c1c(C)[nH]c(/C=C2\C(=O)Nc3ccc(F)cc32)c1C [SUNITINIB] | 0.1
